Source: PMC6889762 (Toxicology Reports, 2019)

Assays:
Ferrous ion = assay: Ferrous ion
Summary of the method: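 FeCl2 (0.6 mM stock) added to the test compound solution; iron complex formation measured spectrophotometrically at 522 nm. Chelated Fe2+ % = (1 − As/Ac) × 100, where Ac is the control absorbance. IC50 came from a plot of % against concentration. Triplicate, mean ± SD.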

[1] = Fe3+-TPTZ reducing ability; conditions: for Fe^3+-TPTZ reducing (absorbance): 20 μg/mL, absorbance at 593 nm
[2] = ABTS radical cation scavenging
Summary of the method: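 Radical cation generated from 2.0 mM ABTS in deionized water with 2.3 mM K2S2O8, then diluted with pH 7.4 buffer to absorbance 0.750 ± 0.025. Test compound (10−30 μg/mL) mixed with the radical solution; residual absorbance read at 734 nm. Scavenging % = (1 − As/Ac) × 100. IC50 was taken from a plot of % against concentration. Triplicate runs, mean ± SD.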

Fe3+ reducing ability = conditions: for Fe^3+ reducing (absorbance): 20 μg/mL, absorbance at 700 nm
[3] = DMPD radical cation scavenging
Summary of the method: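 DMPD solution (0.1 M stock) added to 0.1 M acetate buffer, pH 5.3, containing the test compound (10−30 μg/mL). FeCl3 (50 mM stock) was then added and absorbance measured at 505 nm. Scavenging % = (1 − As/Ac) × 100. IC50 was read from a plot of % against concentration. Triplicate, mean ± SD.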

[4] = Superoxide anion radical scavenging
Summary of the method: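 Superoxide generated in a methionine–riboflavin system under illumination and detected by NBT reduction at 560 nm. Scavenging % = (1 − As/Ac) × 100 against a compound-free control. IC50 was estimated from a plot of % against test compound concentration. Triplicate, mean ± SD.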

Cu2+ reducing ability = conditions: for Cu^2+ reducing (absorbance): 20 μg/mL, absorbance at 450 nm; for Cu^2+ ions reducing ability (absorbance): running text: at 30 μg/mL concentration, 450 nm
Summary of the method: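 CUPRAC assay: CuCl2 (10 mM stock), neocuproine (7.5 mM stock) and 1.0 M acetate buffer were added to the test compound (10−30 μg/mL). The mixture was made up with deionized water, tubes were closed and left at room temperature, and absorbance was read at 450 nm. Higher absorbance means greater reducing ability. Triplicate runs, mean ± SD.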

DPPH radical scavenging = assay: DPPH radical scavenging
Summary of the method: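 Ethanolic DPPH (0.1 mM stock) added to the test compound in ethanol (10−30 μg/mL). Incubated 30 min in the dark, absorbance read at 517 nm. Scavenging % = (1 − As/Ac) × 100. IC50 was obtained by plotting % against concentration. Triplicate analyses, mean ± SD.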

[5] = biological target: butyrylcholinesterase (BChE) (Equus caballus, UniProt P81908); assay: biochemical; parameters: species or system equine
butyrylcholinesterase (BChE), sequence (P81908 whole entry): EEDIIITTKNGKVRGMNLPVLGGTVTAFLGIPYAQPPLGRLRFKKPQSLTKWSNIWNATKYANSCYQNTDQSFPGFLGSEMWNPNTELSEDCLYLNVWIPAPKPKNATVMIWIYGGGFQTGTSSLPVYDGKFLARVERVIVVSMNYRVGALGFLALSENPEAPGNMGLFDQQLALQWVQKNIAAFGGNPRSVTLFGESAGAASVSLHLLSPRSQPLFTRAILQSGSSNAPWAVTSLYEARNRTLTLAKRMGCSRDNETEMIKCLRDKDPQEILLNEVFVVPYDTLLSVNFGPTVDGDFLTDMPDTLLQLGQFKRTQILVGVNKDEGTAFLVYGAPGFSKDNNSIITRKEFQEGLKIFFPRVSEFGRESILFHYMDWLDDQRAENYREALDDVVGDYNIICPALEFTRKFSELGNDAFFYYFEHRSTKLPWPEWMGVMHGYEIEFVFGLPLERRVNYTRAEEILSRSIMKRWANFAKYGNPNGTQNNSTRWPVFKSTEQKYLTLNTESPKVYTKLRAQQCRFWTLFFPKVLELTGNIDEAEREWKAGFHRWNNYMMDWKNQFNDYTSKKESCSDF

[6] = biological target: acetylcholinesterase (AChE) (Electrophorus electricus, UniProt O42275); assay: AChE inhibition; assay type: biochemical, Electric eel
acetylcholinesterase (AChE), sequence (O42275 24-633): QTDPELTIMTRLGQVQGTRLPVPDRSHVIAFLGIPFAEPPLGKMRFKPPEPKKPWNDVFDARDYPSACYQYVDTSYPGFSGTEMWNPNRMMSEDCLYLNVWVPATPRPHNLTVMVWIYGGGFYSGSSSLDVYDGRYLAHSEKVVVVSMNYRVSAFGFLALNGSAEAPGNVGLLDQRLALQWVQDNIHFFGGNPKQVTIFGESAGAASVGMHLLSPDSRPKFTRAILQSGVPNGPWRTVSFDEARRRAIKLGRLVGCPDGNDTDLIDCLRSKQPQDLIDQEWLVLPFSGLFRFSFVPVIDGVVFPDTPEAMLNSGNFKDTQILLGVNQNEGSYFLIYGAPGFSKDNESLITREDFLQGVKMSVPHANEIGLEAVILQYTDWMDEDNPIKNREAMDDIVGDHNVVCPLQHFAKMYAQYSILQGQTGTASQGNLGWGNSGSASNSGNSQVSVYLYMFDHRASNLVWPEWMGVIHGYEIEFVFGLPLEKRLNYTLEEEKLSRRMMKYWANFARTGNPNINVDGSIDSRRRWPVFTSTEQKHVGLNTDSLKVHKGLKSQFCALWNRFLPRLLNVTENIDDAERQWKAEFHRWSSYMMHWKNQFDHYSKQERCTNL

| Metal chelating (Fe^2+) IC50 (Ferrous ion) | ABTS^•+ scavenging IC50 [2] | O2^•− scavenging IC50 [4] | DPPH· scavenging IC50 (DPPH radical scavenging) | Structure (SMILES) | Fe^3+-TPTZ reducing (absorbance) [1] | Fe^3+ reducing (absorbance) (Fe3+ reducing ability) | DMPD^•+ scavenging IC50 [3] | Cu^2+ reducing (absorbance) (Cu2+ reducing ability) | Cu^2+ ions reducing ability (absorbance) (Cu2+ reducing ability) | IC50 [5] | IC50 [6] | Ki [6] | FRAP effects (absorbance) ([1]; concentration not given, 593 nm) | Fe^3+ reducing ability (absorbance) (Fe3+ reducing ability; concentration not given, 700 nm) | DMPD^•+ scavenging activity [3] |
| --- | --- | --- | --- | --- | --- | --- | --- | --- | --- | --- | --- | --- | --- | --- | --- |
| 6.24 µg/mL |  |  |  | O=C(O)CN(CCN(CC(=O)O)CC(=O)O)CC(=O)O [EDTA] |  |  |  |  |  |  |  |  |  |  |  |
| 8.05 µg/mL | 4.30 µg/mL | 30.13 µg/mL | 8.01 µg/mL | Cc1c(C)c2c(c(C)c1O)CCC(C)(C(=O)O)O2 (stereo not drawn) [Trolox, trolox] | 1.973 | 1.148 | 22.35 µg/mL | 0.825 | 0.825 |  |  |  |  |  |  |
| 27.72 µg/mL | 5.02 µg/mL | 21.01 µg/mL | 9.76 µg/mL | Cc1c(C)c2c(c(C)c1O)CC[C@@](C)(CCC[C@H](C)CCC[C@H](C)CCCC(C)C)O2 [α-Tocopherol, α-tocopherol] | 1.473 | 0.802 |  | 0.564 | 0.564 |  |  |  |  |  | did not demonstrate scavenging activity |

| Structure (SMILES) | Metal chelating (Fe^2+) IC50 (Ferrous ion) | ABTS^•+ scavenging IC50 [2] | O2^•− scavenging IC50 [4] | DPPH· scavenging IC50 (DPPH radical scavenging) | Fe^3+-TPTZ reducing (absorbance) [1] | Fe^3+ reducing (absorbance) (Fe3+ reducing ability) | DMPD^•+ scavenging IC50 [3] | Cu^2+ reducing (absorbance) (Cu2+ reducing ability) | Cu^2+ ions reducing ability (absorbance) (Cu2+ reducing ability) | IC50 [5] | IC50 [6] | Ki [6] | FRAP effects (absorbance) ([1]; concentration not given, 593 nm) | Fe^3+ reducing ability (absorbance) (Fe3+ reducing ability; concentration not given, 700 nm) | DMPD^•+ scavenging activity [3] |
| --- | --- | --- | --- | --- | --- | --- | --- | --- | --- | --- | --- | --- | --- | --- | --- |
| CC(=O)c1c(O)c(C)c(O)c2c1OC1=CC(=O)C(C(C)=O)C(=O)C12C (stereo not drawn) [Usnic acid] | 18.68 µg/mL | 10.41 µg/mL | 20.38 µg/mL | 49.50 µg/mL | 1.293 | 0.278 | 33.00 µg/mL | 0.277 | 0.277 | 3.4 nM | 1.27 nM | 0.239 nM | 1.293 | 0.278 |  |
